Screening data (PubChem BioAssay)
SMARCA2 act: increases SMARCA2 function in MMTV reporter cells. activation, % at 9.1 µM. AID 652017. 1% of 370,000 active. MG213 cells, MMTV-luciferase reporter, dexamethasone, overnight; in the data active means activation above about 7.8%;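 further: 0% = vehicle wells and 100% = reference activator wells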
SR-BI uptake up: enhances SR-BI lipid uptake from DiI-HDL; activation, % at 12.5 µM; 0.096% of 320,000 active; CHO ldlA[mSR-BI] cells, DiI-HDL uptake fluorescence, 3 h; 100 = double the neutral-control signal;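 active means mean replicate activation of at least 60% and every replicate at or above 60%; inconclusive means mean or all-replicate condition met, but not both; inactive means mean below 60% and not all replicates reaching 60%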;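 further: 0% = median plate neutral-control signal and 100% = twice that signal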
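Test system: SR-BI-overexpressing, LDLR-lacking CHO cells; Medium: Ham's F12 with 0.5% BSA, HEPES 25 mM, pH 7.4; Schedule: 3 h, 37 °C; Technique: bottom-read fluorescence, 550/595 nm.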
SR-BI HDL uptake: blocks mouse SR-BI lipid uptake from DiI-HDL; Q61009; AID 488896; inhibition, % at 12.5 µM; 0.96% of 320,000 active; ldlA[mSR-BI] CHO cells, DiI-HDL uptake fluorescence, 3 h;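 active means mean replicate inhibition of at least 70% and a set share of replicates each scoring 70 or more; inconclusive means meets just one of the two criteria; inactive means fails both criteria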;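 further: 0% = median of neutral control wells and 100% = median of positive control wells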
Target sequence (Q61009 whole entry, looked up): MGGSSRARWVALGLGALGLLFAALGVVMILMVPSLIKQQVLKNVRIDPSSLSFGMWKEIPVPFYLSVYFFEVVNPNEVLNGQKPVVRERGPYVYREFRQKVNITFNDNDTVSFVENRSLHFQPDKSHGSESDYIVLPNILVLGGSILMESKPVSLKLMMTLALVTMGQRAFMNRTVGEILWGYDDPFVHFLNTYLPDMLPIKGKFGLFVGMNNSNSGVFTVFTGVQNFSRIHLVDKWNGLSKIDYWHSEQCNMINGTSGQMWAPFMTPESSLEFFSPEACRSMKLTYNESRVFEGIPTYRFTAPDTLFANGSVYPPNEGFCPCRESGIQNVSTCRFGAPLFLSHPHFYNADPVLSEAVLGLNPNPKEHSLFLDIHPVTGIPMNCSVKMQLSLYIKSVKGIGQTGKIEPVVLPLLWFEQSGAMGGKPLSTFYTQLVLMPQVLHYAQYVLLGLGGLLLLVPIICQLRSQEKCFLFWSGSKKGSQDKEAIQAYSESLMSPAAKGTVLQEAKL
TAG inh: triacylglycerol accumulation inhibition. H9c2 cells, Nile Red lipid (TAG) fluorescence; cells loaded with 200 µM oleic acid. inhibition, % at 12.5 µM. 0.66% of 230,000 active. AID 651582;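 active means pattern-corrected inhibition of lipid staining of at least 50% with the nuclear-stain viability signal not falling by more than 50%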;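 further: 0% = DMSO wells and 100% = triacsin C control wells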
Vif imaging: inhibitors of HIV Vif | inhibition, % at 7.49 µM | HEK293T cells, Vif self-association by quenched fluorescence, imaging, 24 h | 0.35% of 340,000 active; in the data active means inhibition above about 50%, passing the limit was not always enough; inconclusive means no clear call, values can overlap the other calls; inactive means below about 31%
Active calls of the source: *. Hits are enriched below; roughly 2.5% of the tested compounds scored in any of these assays.

`O=C(O)COn1c(-c2ccccc2)nc2ccc([N+](=O)[O-])cc21` gave SMARCA2 act 7.8*, SR-BI uptake up 11.0, SR-BI HDL uptake -11.0 and Vif imaging -9.2.
CCCN1C(=O)C2(C(C(=O)c3ccc(C)o3)=C(O)C(=O)N2CCCOC)c2ccccc21 (stereo unspecified) was read as SMARCA2 act -5.7, SR-BI uptake up 14.5, SR-BI HDL uptake -14.5, TAG inh -15.0 and Vif imaging inconclusive.
`COc1cc([N+](=O)[O-])ccc1NC(=O)Nc1ccc2c(c1)OCCO2` gave SMARCA2 act -4.5, SR-BI uptake up -97.0, SR-BI HDL uptake 97.0*, TAG inh -12.1 and Vif imaging -3.4.
Screening C/C(=N\NC(=O)c1cccc(S(=O)(=O)N2CCCC2)c1)c1ccc(OCC(=O)N(C)C)cc1 returned SMARCA2 act -2.5, SR-BI uptake up -4.6, SR-BI HDL uptake 4.6, TAG inh 12.5 and Vif imaging -14.9.
`Cc1oncc1C(=O)Nc1cccc2ccccc12` gave SMARCA2 act -2.1, SR-BI uptake up -4.1, SR-BI HDL uptake 4.1, TAG inh -5.2 and Vif imaging 5.0.
Screening COC(=O)[C@H](N[C@H](/C=C/c1ccccc1)[C@@H](O)Cc1ccccc1)c1ccccc1 returned SMARCA2 act -2.8.
For O=C(/C=C\c1ccco1)Nc1cc([N+](=O)[O-])ccc1F the results were SMARCA2 act 4.3, SR-BI uptake up 7.7, SR-BI HDL uptake -7.7 and Vif imaging 64.2*.
COc1ccccc1C(=O)NNC(=S)NC(=O)c1cccs1 was read as SMARCA2 act 0.5, SR-BI uptake up -13.5, SR-BI HDL uptake 13.5, TAG inh 5.3 and Vif imaging 0.9.
CN(/N=C\c1ccc(O)c(O)c1)c1nc(-c2ccccc2)cc(-c2ccccc2)n1 was read as SMARCA2 act 1.8, SR-BI uptake up -112.0, SR-BI HDL uptake 112.0*, TAG inh 33.6 and Vif imaging 21.0.
CC1CCc2c(sc3ncnc(NCc4cccnc4)c23)C1 (stereo unspecified) was read as SMARCA2 act -1.8, SR-BI uptake up -22.5, SR-BI HDL uptake 22.5, TAG inh 3.5 and Vif imaging 6.1.
For O=C(NNC(=S)NC(=O)c1ccccc1[N+](=O)[O-])c1ccccc1O the results were SMARCA2 act -3.4, SR-BI uptake up -84.3, SR-BI HDL uptake 84.3* and Vif imaging 2.7.
Screening CN(C)c1ccc(/C=C(\C#N)c2ccccn2)cc1 returned SMARCA2 act -0.3, SR-BI uptake up -23.3, SR-BI HDL uptake 23.3, TAG inh -14.4 and Vif imaging 0.8.
`COc1ccc(OC)c(CN2CCN(C(=O)c3cc(S(=O)(=O)Nc4ccccc4OC)ccc3C)CC2)c1` gave SMARCA2 act 1.2, SR-BI uptake up -68.6, SR-BI HDL uptake 68.6 and Vif imaging -5.1.
`CC/C(=N\Nc1ccc([N+](=O)[O-])cc1[N+](=O)[O-])c1ccc(O)cc1` gave SMARCA2 act -2.1, SR-BI uptake up -75.7, SR-BI HDL uptake 75.7* and Vif imaging -7.7.
COCc1cc(C)nc2sc(C(=O)Nc3ccccc3C)c(N)c12 was read as SMARCA2 act -1.6, SR-BI uptake up -33.2, SR-BI HDL uptake 33.2, TAG inh -6.2 and Vif imaging 1.3.
CCOc1ccccc1NC(=O)CSc1nnc2c(CC)c(C)nc(N)n12 was read as SMARCA2 act 7.9*, SR-BI uptake up 21.0, SR-BI HDL uptake -21.0 and Vif imaging -5.8.
`CCCCOCC1CN(CCCC)S(=O)(=O)c2c(Oc3ccc(C)cc3)cccc2O1` (stereo unspecified) gave SMARCA2 act -1.9.
For O=C(NNC(=O)c1ccc2ccccc2c1O)NC1CCCCC1 the results were SMARCA2 act 1.1, SR-BI HDL uptake 90.0* and Vif imaging 1.7.
For Nc1[nH]c(C(=O)c2ccc(Br)cc2)c(-c2ccc(Cl)cc2[N+](=O)[O-])c1C(=O)NCCc1c[nH]c2ccccc12 the results were SMARCA2 act -5.6.
For O=C(COc1ncnc2ccccc12)c1ccc(Cl)cc1 the results were SMARCA2 act 7.8*, SR-BI uptake up -4.0, SR-BI HDL uptake 4.0, TAG inh -0.6 and Vif imaging 10.5.
CCOC(=O)c1sc(=S)n(-c2ccc(OC)cc2)c1C was read as SMARCA2 act -3.7, TAG inh -5.5 and Vif imaging 1.2.
Cc1ccc2nc(N(CCCN(C)C)C(=O)c3cc(-c4cccs4)nc4ccccc34)sc2c1 was read as SMARCA2 act -3.7, SR-BI uptake up -30.1, SR-BI HDL uptake 30.1, TAG inh 54.2* and Vif imaging -2.7.
For CCN(CC)CCCNc1nc(-c2ccccc2)nc2ccccc12 the results were SMARCA2 act 2.9, SR-BI uptake up 31.7, SR-BI HDL uptake -31.7 and Vif imaging 6.1.
CCCCc1c(-c2ccccc2OC)ncn1Cc1ccc(C(C)(C)C)cc1 was read as SMARCA2 act -9.6.
Screening Cc1ccc(NC(=O)Cc2cccc(OC(F)(F)F)c2)c(S(=O)(=O)N2CCOCC2)c1 returned SMARCA2 act -2.3.
`Cc1ccc(C)c(Nc2c([N+](=O)[O-])cc(C(=O)N3CC(=O)Nc4ccccc43)cc2[N+](=O)[O-])c1` gave SMARCA2 act -0.7, SR-BI uptake up -71.7, SR-BI HDL uptake inconclusive, TAG inh 7.7 and Vif imaging 2.2.
For CC(/C=C/c1ccc2c(c1)OCO2)=N/NC(=O)c1ccncc1 the results were SMARCA2 act 1.7, SR-BI uptake up -6.4, SR-BI HDL uptake 6.4, TAG inh -2.5 and Vif imaging 13.2.
`Cc1ccc(Cc2c(-c3ccc(Cl)cc3)nc3cc(C)ccn23)cc1` gave SMARCA2 act 7.8*, TAG inh 2.4 and Vif imaging 7.2.
C[N+](C)(C)CC(O)CC(=O)O (stereo unspecified) was read as SMARCA2 act -0.6, SR-BI uptake up -3.8, SR-BI HDL uptake 3.8, TAG inh 6.0 and Vif imaging 116.1*.
CCOc1cc(C(=O)Nc2ccc3c(c2)OCO3)ccc1OC(F)F was read as SMARCA2 act 1.2, SR-BI uptake up -88.7, SR-BI HDL uptake 88.7* and Vif imaging -0.2.
`Nc1ccc(C#Cc2ccccc2)cc1` gave SMARCA2 act -7.4, SR-BI uptake up 2.5, SR-BI HDL uptake -2.5 and Vif imaging 2.8.
Screening COc1ccc(N2C(C)=CS/C2=C(/C#N)c2nnc(N3CCOCC3)n2-c2ccccc2)cc1 returned SMARCA2 act -0.1, SR-BI uptake up 5.2, SR-BI HDL uptake -5.2 and Vif imaging -2.6.
Screening O=C(CSc1nnc(-c2ccccn2)n1-c1ccccc1)Nc1ccc(OCc2ccccc2)cc1 returned SMARCA2 act -8.2.
Screening CN(C(=O)COC(=O)c1ccccc1Nc1ccccc1)c1c(N)n(Cc2ccccc2)c(=O)[nH]c1=O returned SMARCA2 act -5.9, SR-BI uptake up -72.3, SR-BI HDL uptake 72.3*, TAG inh 16.8 and Vif imaging -0.5.
Screening O=C(c1cc(COc2c(F)cccc2F)on1)N1CCCCCC1 returned SMARCA2 act 7.9*, SR-BI uptake up 7.5, SR-BI HDL uptake -7.5, TAG inh -14.2 and Vif imaging -0.1.
